Screens (PubChem)
Compounds with a hit are over-represented: about 2% of the library has one in this group of screens.
CAL PDZ FP-1 = untagged CAL PDZ binding inhibitors, primary screen, biochemical, fluorescence polarization, HTS; inhibition, % at 24.9 µM; purified CAL PDZ, TMR-peptide fluorescence polarization, 1 h; 300,000 compounds, 0.92% hits;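 active = mean inhibition of at least 30% with at least half of replicates also reaching 30%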;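 note: 0% = DMSO neutral control and 100% = excess unlabeled competitor peptide PRC23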
dFosB act = activators of delta FosB homodimer, primary screen, biochemical, fluorescence polarization, TAMRA-CDK5 oligo, single point | purified delta FosB; percent of positive-control signal above neutral wells | activation, % at 25 µM | 340,000 compounds, 0.99% hits | Protein FosB (Mus musculus), P13346;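 active = mean activation above about 17%, with every replicate also reaching it, limit read from the data, passing the limit was not always enough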
PKA-R1A activ = activators of PKA-R1A holoenzyme, primary screen, biochemical, fluorescence polarization, Cy5-IP20, bovine R1A, mouse PKAc. PKA-R1A dissociation; scaled: DMSO 0%, 113 µM cGMP 100%. activation, % at 11.4 µM. cAMP-dependent protein kinase type I-alpha regulatory subunit (Bos taurus) + …. AID 504707, 2011. 340,000 compounds, 0.083% hits;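 active = percent activation above the mean of all tested compounds plus 3 SD, cut at about 19% in these data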;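 note: higher means more PKAc released from R1A so a rise in polarization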
NTR1 ag = agonists of human NTR1, primary screen, imaging, U2OS cells, beta-arrestin-GFP, high content. Neurotensin receptor type 1 (Homo sapiens), P30989. NTR1-U2OS beta-arrestin-GFP spot imaging, agonist mode. activation, % at 20 µM. 330,000 compounds, 0.17% hits. AID 493036, 2011;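 active = activation at or above 40% of the spot to cytoplasm intensity ratio, with at least 20 cells analyzed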;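 note: 0% = DMSO without peptide and 100% = 100 nM NTR1 peptide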
CAL PDZ FP-2 = CAL PDZ peptide-binding inhibitors, primary screen, biochemical, fluorescence polarization, Cer-tagged CAL PDZ, HTS; 330,000 compounds, 0.02% hits; AID 504414, 2011; purified CAL PDZ, TMR-peptide fluorescence polarization, 1 h; inhibition, % at 20 µM;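 active = highest replicate inhibition of at least 40%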;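 note: plate controls were DMSO neutral control wells for no effect and unlabeled competitor peptide control wells for full effect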
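Assay system – tagged CAL PDZ protein CerCALP, purified · Timing – 1 h at RT · Compound – single point, 20 µM · Measured by – fluorescence polarization from S- and P-plane intensities, G-factor corrected · Evaluation – inhibition from polarization loss · Probe or stimulus – TMR reporter peptide T*-PRC34 · Buffer or medium – pH 7.4 phosphate-saline buffer, reducing agent, detergent, IgG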
PKA-R2B act = activators of PKA-R2B holoenzyme, primary screen, biochemical, fluorescence polarization, Cy5-IP20, human; cAMP-dependent protein kinase catalytic subunit beta (Homo sapiens) + cAMP-dependent …; PKA-R2B holoenzyme dissociation; R2B truncated from residue 108, S112A mutant; 0% DMSO only, 100% 113 µM cGMP; activation, % at 11.4 µM; 340,000 compounds, 0.079% hits; AID 504700, 2011;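 active = activation above a cutoff set at the mean over all compounds plus 3 SD, cut at about 18% in these data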;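 note: higher means more holoenzyme dissociation and a rise in polarization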
Target sequence (P31323 whole entry, looked up, other chains not shown, the tested form may be a part): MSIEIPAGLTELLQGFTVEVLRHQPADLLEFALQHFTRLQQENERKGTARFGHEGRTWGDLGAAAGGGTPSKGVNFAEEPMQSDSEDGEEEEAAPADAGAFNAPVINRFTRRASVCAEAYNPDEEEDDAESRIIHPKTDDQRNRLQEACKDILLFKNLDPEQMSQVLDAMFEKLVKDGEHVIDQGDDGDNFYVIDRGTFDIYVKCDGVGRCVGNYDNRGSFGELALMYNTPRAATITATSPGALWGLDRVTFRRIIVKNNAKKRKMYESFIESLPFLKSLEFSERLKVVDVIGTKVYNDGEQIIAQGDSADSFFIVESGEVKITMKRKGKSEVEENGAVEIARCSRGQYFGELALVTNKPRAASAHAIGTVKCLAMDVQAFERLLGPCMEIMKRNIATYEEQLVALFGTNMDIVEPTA
Numbers without * were called inactive; ? = inconclusive; . = no result given; + = active, no number.

SMILES	CAL PDZ FP-1	dFosB act	PKA-R1A activ	NTR1 ag	CAL PDZ FP-2	PKA-R2B act
Cc1ccc(-c2nnc(NCc3nc4ccccc4[nH]3)c3ccccc23)cc1S(=O)(=O)N(C)C	-1	?	-2	10	1	-1
N#Cc1ccsc1NC(=O)CCN1C(=O)C2CCCCC2C1=O (centres undefined)	.	0	-3	0	0	-4
Cc1nc(SCC(=O)N2CCN(c3ccccc3)CC2)c2oc3ccccc3c2n1	64*	-1	-10	17	-1	4
C=CCn1c(COc2ccccc2)nc2ccccc21	2	-8	-8	-1	0	-3
CC1CCCC(=NNc2ccc3ccccc3n2)C1 (centres undefined)	2	-3	1	.	-1	5
CN1CCN(CC(O)COC(c2ccc(Cl)cc2)c2ccc(Cl)cc2)CC1 (centres undefined)	-1	22*	13	13	-1	3
CCC(C)C(NC(=O)C(C)NC(=O)CNC(=O)CNC(=O)OCc1ccccc1)C(=O)OC (centres undefined)	47*	-4	5	0	-1	-9
COc1ccc(C(=O)Nc2ccncc2)c(OC)c1	-6	-4	-9	-2	0	0
CCOc1ccc(CC(=O)Nc2cccc(-c3ccc4nnc(C)n4n3)c2)cc1	-4	89*	-14	4	-8	-1
O=C1CSC(c2ccccc2[N+](=O)[O-])N1CCc1ccccc1 (centres undefined)	70*	-3	-5	6	0	-7
COc1ccc(C(=O)O)cc1S(N)(=O)=O	32*	5	-14	0	-2	1
CC[N+](CC)(CC)CCCCOc1ccc2c(c1)C(=O)c1cc(OCCCC[N+](CC)(CC)CC)ccc1-2	-4	55*	0	0	2	4
CCOC(=O)CSc1nnc(-c2ccoc2C)n1-c1ccc(OCC)cc1	7	-7	-2	6	-2	-10
COc1ccc(NC(=O)C2CCN(S(=O)(=O)c3ccc(N4CCCC4=O)cc3)CC2)c(OC)c1	34*	-6	-4	0	-2	5
COCCNC(=O)c1cc2c(-c3ccccc3F)nn(C)c2s1	-2	-36	13	0	-2	14
CSC[C@H]1CN(Cc2ccccc2)C(=O)[C@@H]1CC(=O)Nc1ccc(Br)cc1	.	.	-1	.	.	-4
CCOc1ccccc1Nc1nc(N)nc(CSc2nccc(C)n2)n1	-7	-7	-6	0	.	-16
O=C(Nc1ccc(CSc2ccccc2)cc1)c1ccco1	63*	?	8	5	-4	3
CN1CCN(CCCNc2nc3ccccc3c3nc(-c4ccccc4)nn23)CC1	8	-28	-7	.	-5	2
CCC(=O)N1CCc2cc(S(=O)(=O)CCC(=O)N(C)c3ccc(OC)cc3OC)ccc21	-2	-10	-3	1	-2	-10
COC(=O)c1ccccc1NN=Nc1ccccc1[N+](=O)[O-]	.	.	2	.	.	4
COc1ccc(CNC(=O)COC(=O)C2(C)CC2(Cl)Cl)cc1 (centres undefined)	-3	3	-5	1	-1	-14
COc1ccc(Oc2ccc(/C=C/C(=O)c3ccc(O)cc3)cc2[N+](=O)[O-])cc1	61*	3	5	33	0	5
COc1cccc(CNC(=O)CCCn2nc(C)n3c(cc4sccc43)c2=O)c1	-1	-5	-8	3	-2	5
CN(C)CCCNc1ccc(-c2cc(Nc3cccc(Cl)c3)ncn2)cn1	-5	39*	-12	0	-2	11
SMILES	CAL PDZ FP-1	dFosB act	PKA-R1A activ	NTR1 ag	CAL PDZ FP-2	PKA-R2B act
COc1cc(NC(=O)Cc2ccccc2)ccc1NC(=O)Cc1ccccc1	2	-2	-11	0	0	2
C=CCN(c1ccccc1OC)S(=O)(=O)c1cccc(C(=O)Nc2nnc(C3CC3)s2)c1	40*	-2	0	0	-1	-17
CCOC(=O)C1=CN(Cc2ccco2)S(=O)(=O)N(CC)C1c1ccc(C(F)(F)F)cc1 (centres undefined)	79*	-8	0	4	0	0
O=C(NC(=S)Nc1cc([N+](=O)[O-])ccc1O)C1CC1	.	3	-17	0	0	3
O=[N+]([O-])c1cccc(CP(=O)(c2ccccc2)c2ccccc2)c1	60*	-2	-9	-1	0	-4
O=C(Nc1ccc(NC(=O)c2cccs2)cc1)c1ccc2c(c1)OCO2	-6	?	4	1	0	-9
COC(=O)c1c(N2C(=O)[C@H]3[C@@H](C2=O)[C@]2(C(=O)Nc4c(C)cc(C)cc42)N2CCC[C@@H]32)sc(C)c1C	66*	-32	-3	1	0	1
Cc1onc(-c2ccccc2Cl)c1C(=O)NCc1ccccn1	.	-3	3	1	0	-7
O=C(c1ccc2nc[nH]c2c1)N1CCc2ccccc2C1	54*	-1	5	0	-1	3
COC(=O)C1(NC(=O)CNC(=O)OCc2ccccc2)CCCC1	-2	-7	18	.	0	10
O=C(O)CC(CNC(=O)C1CCCN1C(=O)OCc1ccccc1)c1ccccc1 (centres undefined)	74*	10	-2	2	.	5
CCC(=NNC(=O)c1ccc2c(c1)nc(C)n2CC)c1cc(F)ccc1O	5	-3	-1	0	-1	0
Cc1ccc(C)c(N2CCN(C(=O)CCc3nc(-c4cccc(Cl)c4)no3)CC2)c1	-3	-11	-7	1	0	-2
CC(C)(C)NC(=O)Cn1c(Cl)nc2ccccc21	69*	-1	-5	1	1	2
CCC(CO)NCc1ccc(OC2CCCC2)cc1 (centres undefined)	47*	0	7	1	0	-5
COc1ccccc1Nc1nc(N)nc(CSc2ncccn2)n1	69*	-1	-7	-2	-1	10
COC(=O)c1ccc(CNC(=O)CN2C(=O)NC(Cc3ccccc3)(c3ccccc3)C2=O)cc1 (centres undefined)	.	.	5	.	.	5
COc1cc(/C=N/N2C(=O)CSC2=S)cc(Br)c1O	53*	8	7	.	-9	-1
O=C(Cc1c(C(=O)O)[nH]c2ccccc12)NCCN1CCN(c2cccc(Cl)c2)CC1	62*	-3	-1	0	0	-9
